# From PubChem BioAssay
# A selection: hits, their analogues and other compounds. The true share with any hit is near 3.1%.
# PAFAH1B3 FP inh: blocks human PAF acetylhydrolase 1B catalytic subunit 3 | Q15102 | recombinant PAFAH1B3, FP-rhodamine probe, fluorescence polarization | inhibition, % at 3.39 µM | 340,000 compounds, 0.28% hits;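 active means inhibition above the screen-wide average of all tested compounds plus 3 SD, cut at about 25% in these data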;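 further: 0% = enzyme with DMSO only and 100% = wells lacking PAFAH1B3 protein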
# pPAFAH FP inh: inhibitors of human plasma PAF acetylhydrolase (pPAFAH); recombinant pPAFAH, FP-rhodamine probe fluorescence polarization; inhibition, % at 3.39 µM; 330,000 compounds, 1.5% hits; AID 463082;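 active means inhibition above the mean inhibition across the screen plus 3 SD, cut at about 25% in these data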;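 further: inhibitors block binding of the rhodamine activity-based probe so polarization drops; 0% = enzyme with DMSO and 100% = wells lacking pPAFAH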
# PAFAH2 inh: PAFAH2 (human) inhibition | inhibition, % at 3.39 µM | recombinant PAFAH2, FP-rhodamine activity probe, fluorescence polarization | AID 492956 | 340,000 compounds, 0.99% hits | Q99487;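 active means inhibition above the mean over all tested compounds plus 3 SD, cut at about 30% in these data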;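 further: inhibitors block probe labeling of enzyme so polarization drops; 0% = enzyme with DMSO and 100% = wells lacking PAFAH2 protein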
# Apaf-1 inh: blocks human Apaf-1 apoptosome activity; inhibition, % at 20 µM; O14727; 330,000 compounds, 0.71% hits; reconstituted apoptosome caspase-3 activity, DEVD-Rh110 fluorescence; AID 489030; active means inhibition of at least 40% at 20 µM;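 further: plate controls were DMSO wells for no effect and DEVD-CHO caspase inhibitor wells for full effect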
# Target sequence (O14727 whole entry, looked up): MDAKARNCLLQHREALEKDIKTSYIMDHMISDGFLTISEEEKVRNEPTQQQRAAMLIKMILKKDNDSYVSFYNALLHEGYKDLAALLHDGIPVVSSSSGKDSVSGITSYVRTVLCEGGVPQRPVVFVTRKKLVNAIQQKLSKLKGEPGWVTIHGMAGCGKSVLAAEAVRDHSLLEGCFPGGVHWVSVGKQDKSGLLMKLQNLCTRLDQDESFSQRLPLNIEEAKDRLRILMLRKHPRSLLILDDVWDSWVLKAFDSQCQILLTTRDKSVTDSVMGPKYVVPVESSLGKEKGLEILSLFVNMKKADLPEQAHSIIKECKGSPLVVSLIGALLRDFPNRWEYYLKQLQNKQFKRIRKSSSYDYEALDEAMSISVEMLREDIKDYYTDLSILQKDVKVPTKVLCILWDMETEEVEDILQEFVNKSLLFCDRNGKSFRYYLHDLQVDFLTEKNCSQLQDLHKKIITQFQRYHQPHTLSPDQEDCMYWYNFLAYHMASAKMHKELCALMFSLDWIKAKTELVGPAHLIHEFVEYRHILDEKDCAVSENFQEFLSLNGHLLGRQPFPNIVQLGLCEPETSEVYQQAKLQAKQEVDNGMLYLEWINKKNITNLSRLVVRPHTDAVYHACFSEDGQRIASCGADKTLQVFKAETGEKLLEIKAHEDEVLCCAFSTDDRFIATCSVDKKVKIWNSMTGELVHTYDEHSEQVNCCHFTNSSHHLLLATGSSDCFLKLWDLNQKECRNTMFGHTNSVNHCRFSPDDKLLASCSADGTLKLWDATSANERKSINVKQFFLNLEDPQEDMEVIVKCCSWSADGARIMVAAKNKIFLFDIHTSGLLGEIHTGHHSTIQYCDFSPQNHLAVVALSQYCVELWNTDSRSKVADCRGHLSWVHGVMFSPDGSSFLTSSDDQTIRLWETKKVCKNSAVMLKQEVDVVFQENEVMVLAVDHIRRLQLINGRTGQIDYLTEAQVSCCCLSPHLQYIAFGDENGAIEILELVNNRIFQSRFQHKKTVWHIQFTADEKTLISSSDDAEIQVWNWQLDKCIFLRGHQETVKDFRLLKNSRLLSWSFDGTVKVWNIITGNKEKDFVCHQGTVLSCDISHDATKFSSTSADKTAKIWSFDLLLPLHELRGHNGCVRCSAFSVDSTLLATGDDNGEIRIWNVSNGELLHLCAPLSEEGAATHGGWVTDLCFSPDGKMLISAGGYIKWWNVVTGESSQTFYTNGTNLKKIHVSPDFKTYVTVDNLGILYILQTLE
#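 Material: reconstituted apoptosome with Apaf-1, cytochrome c, caspase-9, procaspase-3, dATP; medium: pH 7.5 Hepes buffer with CHAPS, BSA, DTT; also added: cytochrome c and DEVD-Rh110 substrate; timing: 30 min plus 50 min, RT; signal: Rh110 fluorescence intensity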
# PAFAH1B2 inh: inhibitors of human PAFAH1B2; P68402; recombinant PAFAH1B2, FP-rhodamine activity probe, fluorescence polarization; inhibition, % at 3.39 µM; 340,000 compounds, 1.2% hits; AID 492953;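 active means inhibition above the mean of all tested compounds plus 3 SD, cut at about 24% in these data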;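 further: 0% = enzyme with DMSO and 100% = wells lacking PAFAH1B2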
# * = called active by the depositor; nt = no result given.
SMILES,PAFAH1B3 FP inh,pPAFAH FP inh,PAFAH2 inh,Apaf-1 inh,PAFAH1B2 inh
CCOc1ccc(NC(=O)COC(=O)c2ccc3ncsc3c2)cc1OCC,2,nt,-1,-5,-4
O=C(Nc1ccnn1C1CCN(C(=O)CCc2ccc(F)cc2)CC1)C1CCOC1 (configuration not stated),-5,-1,0,3,-6
COc1ccc(NS(=O)(=O)c2cccc(C(=O)N3CCN(c4ccccc4O)CC3)c2)cc1,6,27*,7,11,1
O=C(CSC(=S)N1CCCC1)N(Cc1nnc(-c2ccccc2Cl)o1)C1CC1,7,1,13,-3,0
CCCc1ccc(Oc2cc(Cl)nc(N)n2)cc1,10,26*,11,3,6
COc1ccc(N(C(=O)c2ccco2)C(C(=O)NC2CCCCC2)c2ccccc2)cc1 (configuration not stated),3,-3,5,26,-2
C#CCOCCOCCOCCNc1nc(N2CCN(C(=O)CCCCCCCCCCNC(=O)Cn3cc(CCCCCN)nn3)CC2)nc(N2CCN(C(=O)CCCCCCCCCCNC(=O)[C@@H](CCC(=O)O)n3cc(CCCCCN)nn3)CC2)n1,1,11,-1,59*,1
CN1CCN(c2ccccc2NC(=O)c2ccc(-c3ccc(Cl)c(Cl)c3)o2)CC1,6,-1,2,46*,-1
CCN1CCN(C(=O)c2ccc(CSc3ccc(C)cc3)cc2)CC1,6,4,12,-14,40*
CC1CN(c2ccc(Cl)cc2)c2nc3c(c(=O)[nH]c(=O)n3C)n2C1 (configuration not stated),8,nt,1,8,-2
Cc1ccccc1NS(=O)(=O)c1ccc(C2CNC(=O)C2)cc1 (configuration not stated),4,33*,-1,-15,4
O=C(COc1ccc2c(-c3ccccc3)cc(=O)oc2c1)N[C@@H](Cc1c[nH]c2ccc(O)cc12)C(=O)O,5,16,-2,8,63*
C[C@]12c3[nH]c4cc(-c5ccco5)ccc4c3CCN1C(=O)[C@@H](CC(=O)NCCCn1ccnc1)C[C@@H]2C(=O)N1CCCCC1,3,13,3,17,1
CCN(CC)S(=O)(=O)c1ccc(N/N=C/c2ccccc2OCC(=O)O)c([N+](=O)[O-])c1,3,30*,9,4,9
Cc1nc2ccccc2n2c(O)c(CC(=O)O)cc12,13,27*,26,-21,18
CCCc1cc(=O)oc2cc(OCC(=O)NC3CC(C)(C)NC(C)(C)C3)ccc12,2,4,-1,-2,-2
Cc1ccccc1NS(=O)(=O)c1ccc(C(=O)NCC(c2ccco2)N2CCCCC2)cc1 (configuration not stated),-1,34*,-1,15,6
CCn1c(SCC(=O)N2CCOCC2)nc2c([nH]c3ccccc32)c1=O,8,3,6,-2,5
CCOC(=O)N1CCN(C(=O)c2ccccc2NC(=O)COc2ccccc2)CC1,-1,3,-4,8,49*
Cc1cc(S(=O)(=O)NCCCN2CCOCC2)c(C)cc1Cl,-2,nt,7,2,3
CC(OC(=O)c1cc(Br)ccc1O)C(=O)Nc1ccc(S(=O)(=O)N2CCCC2)cc1 (configuration not stated),-3,26*,-4,11,-2
CCc1cccc2c(/C=N/NC(=O)c3cccc(S(=O)(=O)Nc4ccccc4Cl)c3)c[nH]c12,31*,27*,4,10,26*
Oc1ccc(N=C/C=C/c2ccc(Br)cc2)cc1-c1nc2ccccc2s1,nt,53*,nt,4,nt
CS(=O)(=O)c1ccc(C(=O)OCC(=O)Nc2cccnc2Cl)cc1[N+](=O)[O-],4,-1,12,3,-5
CN(C)CCOc1ccc(-c2c(-c3ccccc3)sc3ccccc23)cc1,2,9,1,77*,0
SMILES,PAFAH1B3 FP inh,pPAFAH FP inh,PAFAH2 inh,Apaf-1 inh,PAFAH1B2 inh
COc1ccc(CCNc2oc(Cc3cccc4ccccc34)nc2C#N)cc1OC,-7,3,-6,9,4
O=C(COc1ccc(Br)cc1)Nc1ccccc1C(=O)NC1CC1,1,13,1,7,1
Cc1nc2c(C(=O)NCc3ccccc3Cl)c[nH]n2c(=O)c1Cl,1,32*,29,-1,-3
COc1ccccc1/C=C1/C(=O)N(c2ccc([N+](=O)[O-])cc2)N=C1C,8,2,-1,39,6
CCn1c(=O)c2sccc2n(Cc2ccccc2)c1=O,7,3,2,-6,2
Cc1c(Cc2ccccc2)sc(/N=C/c2c(O)ccc3ccccc23)c1C(N)=O,-10,32*,-37,-63,-21
Cc1ccc(S(=O)(=O)NCC(=O)OCCOc2ccc(Br)cc2)cc1,12,13,-2,18,30*
CCCNC(=O)c1ccc2c(=O)c(O)c(-c3cccc(Br)c3)[nH]c2c1,17,28*,-20,-6,19
O=C(O)COc1ccc(Br)cc1CP(=O)(c1ccccc1)c1ccccc1,-4,6,-4,-15,8
CN(CC(=O)NCc1ccco1)C(=O)C1CC(=O)N(c2ccc3c(c2)OCCO3)C1 (configuration not stated),4,1,-1,0,-2
CCNC(=S)NNC(=O)c1cc(-c2ccc(OC)cc2)nc2ccccc12,9,16,3,17,28*
CCc1ccc(OCCCC(=O)Nc2ccc(S(=O)(=O)Nc3cc(C)nc(C)n3)cc2)cc1,-5,2,-5,4,1
Brc1ccc(CNc2ccc3ncccc3c2)cc1,4,nt,0,33,51*
Cc1cc(CN2CCN(CC(=O)Nc3cc(Cl)ccc3-n3cncn3)CC2)no1,1,nt,2,2,0
C[N+]1(C)CCC(=C2c3ccccc3CC(=O)c3sccc32)CC1,12,-2,6,57*,5
CCCNC(=O)c1ccc2c(=O)c(O)c(-c3ccc(F)cc3)[nH]c2c1,25,13,11,-6,14
CC(C)(C)OC(=O)N1CCC(NC(=O)c2nc[nH]c2C(=O)N2CCN(c3ccccc3)CC2)CC1,11,0,3,13,8
COc1ccc(Br)cc1/C=N/Nc1cccc(C(=O)O)c1,1,7,2,7,-2
CC1CCc2c(sc3nc(CN4CCOCC4)nc(NS(=O)(=O)c4cccc([N+](=O)[O-])c4)c23)C1 (configuration not stated),6,25*,6,10,0
CCOc1ccc(NS(=O)(=O)c2ccc3c(c2)N(C(C)=O)CCO3)cc1,11,32*,0,2,4
O=C(CN1CCN(C(C(=O)Nc2ccc(F)cc2)c2ccccc2)CC1)NC1CC1 (configuration not stated),1,3,9,-10,2
COc1cc(/C=C2\CCCc3c2nc2ccccc2c3C(=O)O)cc(Br)c1O,12,12,6,2,2
CC(C)OP(=O)(OC(C)C)/C(C=O)=N\Nc1ccc([N+](=O)[O-])cc1,3,3,14,-6,6
Cc1ccccc1NS(=O)(=O)c1ccc(C(=O)NCC(c2ccco2)N(C)C)cc1 (configuration not stated),-5,30*,2,3,2
Cc1ccc(S(=O)(=O)NNC(=O)CCCCC(=O)NNS(=O)(=O)c2ccc(C)cc2)cc1,5,0,11,7,24
SMILES,PAFAH1B3 FP inh,pPAFAH FP inh,PAFAH2 inh,Apaf-1 inh,PAFAH1B2 inh
Cc1c(N=Cc2cc3c(cc2[N+](=O)[O-])OCO3)cccc1[N+](=O)[O-],-1,49*,6,44*,9
Cc1cc(NCCCn2ccnc2)n2nc(C)c(-c3ccc(Cl)cc3)c2n1,5,25*,4,-3,0
O=C(COc1ccc(C(=O)NCCN2CCOCC2)cc1)Nc1cccc(C(F)(F)F)c1,0,-11,-1,10,-4
CCOC(=O)C1Nc2c(F)cc(C)cc2C2C=CCC12 (configuration not stated),nt,10,nt,12,nt
C=CCC[C@H](Cc1ccc(F)cc1)C(=O)OC[C@H](Cc1c[nH]c2ccccc12)NC(=O)[C@@H](CC=C)CC(=O)NCCO,10,27*,9,12,2
NNC(=S)NC1CCCCCCCCCCC1,-3,8,6,22,55*
